For twelve compounds, Activity results are on record in ChEMBL document CHEMBL1127359, “Synthetic laminin-like peptides and pseudopeptides as potential antimetastatic agents” (1994).

Square brackets hold non-standard residues; d marks the D form. Peptide text beside a SMILES is read from it. Phe(4-NH2) = Nc1ccc(C[C@H](N)C(=O)O)cc1; Phe(4-F) = N[C@@H](Cc1ccc(F)cc1)C(=O)O

Common to all, as to format: functional, cell-based
The test system of assay [1] is B16-F10. Put plainly: Antimetastatic activity against HT1080 and B16F10 cells in cell attachment assay; moderate attachment activity. The method in brief: (§1)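 Peptide dissolved in water with a drop of acetic acid and dried overnight onto culture wells (amount given is quantity dried on plastic). Wells blocked with EMEM/3% BSA 30 min at 37 °C, then EMEM/0.02% BSA. HT-1080 or B16F10 cells (4 × 10⁴) added, 1 h at 37 °C, 5% CO₂. PBS wash; attached cells fixed, stained and counted (eight fields/well) or trypsinized and Coulter-counted; duplicate wells, mean ± SD.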

The test system of assay [2] is B16-F10. The assay can be described thus: Antimetastatic activity against HT1080 and B16F10 cells in cell attachment assay; Low attachment activity.
Assay [3] has as its system B16-F10. Put plainly: Antimetastatic activity against HT1080 and B16F10 cells in cell attachment assay; high attachment activity with about 70% of cells attached.
Assay [4] concerns B16-F10. Put plainly: Antimetastatic activity against HT1080 and B16F10 cells in cell attachment assay; low attachment activity.
Assay [5] relates to B16-F10. The assay can be described thus: Antimetastatic activity against HT1080 and B16F10 cells in cell attachment assay; high, but not maximal, attachment activity. The procedure, abridged: as §1
In assay [6] the test system is B16-F10. The assay can be described thus: Antimetastatic activity against HT1080 and B16F10 cells in cell attachment assay; Moderat attachment activity. The procedure, abridged:
as §1

The subject of assay [7] is B16-F10. Put plainly: Antimetastatic activity against HT1080 and B16F10 cells in cell attachment assay; Moderate attachment activity. The procedure, abridged: as §1

Regarding `CC[C@H](C)[C@@H](C(=O)NCC(=O)N[C@@H](CO)C(=O)N[C@@H](CCCN=C(N)N)C(N)=O)N(C=O)C[C@@H](N)Cc1ccc(O)cc1`, in the assay with B16-F10 [1], the Activity entry was “moderate attachment activity”.
As for `CC[C@H](C)[C@H](NC(=O)[C@@H](N)Cc1ccc(O)cc1)C(=O)NCC(=O)N[C@@H](CO)C(=O)N[C@@H](CCCN=C(N)N)C(N)=O`, the Activity result in the assay with B16-F10 [2] is recorded as “Low attachment activity”.
Take `CC[C@H](C)[C@H](NC(=O)[C@H](N)Cc1ccc(O)cc1)C(=O)NCC(=O)N[C@@H](CO)C(=O)N[C@@H](CCCN=C(N)N)C(=O)O` [LAMININ]: the Activity result in the assay with B16-F10 [3] is listed as “high attachment activity with about 70% of cells attached”.
For the compound `CC[C@H](C)[C@@H](CNCC(=O)N[C@@H](CO)C(=O)N[C@@H](CCCN=C(N)N)C(N)=O)NC(=O)[C@@H](N)Cc1ccc(O)cc1`, the Activity result in the assay with B16-F10 [4] is listed as “low attachment activity”.
On to `CC[C@H](C)[C@H](NC(=O)[C@@H](N)Cc1ccc(O)cc1)C(=O)NCCN[C@@H](CO)C(=O)N[C@@H](CCCN=C(N)N)C(N)=O`, for which the Activity result in the assay on B16-F10 [4] is reported as “low attachment activity”.
Turning to H-FIGSR-NH2, in the assay with B16-F10 [2], the Activity entry is recorded as “Low attachment activity”.
As to `CC[C@H](C)[C@H](NC(=O)[C@@H](N)Cc1ccc(O)cc1)C(=O)NCC(=O)N[C@@H](CO)CN[C@@H](CCCN=C(N)N)C(N)=O`, the Activity entry in the assay on B16-F10 [2] is “Low attachment activity”.
`CC[C@H](C)[C@H](NC(=O)[C@@H](N)Cc1ccc(N)cc1)C(=O)NCC(=O)N[C@@H](CO)C(=O)N[C@@H](CCCN=C(N)N)C(N)=O` (H-[Phe(4-NH2)]IGSR-NH2): the Activity entry in the assay on B16-F10 [5] was “high, but not maximal, attachment activity”.
Consider `CC[C@H](C)[C@H](NC[C@@H](N)Cc1ccc(O)cc1)C(=O)NCC(=O)N[C@@H](CO)C(=O)N[C@@H](CCCN=C(N)N)C(N)=O`, for which, in the assay with B16-F10 [6], the Activity entry is given as “Moderat attachment activity”.
Take `CC[C@H](C)[C@H](NC(=O)[C@H](N)Cc1ccc(O)cc1)C(=O)NCC(=O)N[C@@H](CO)C(=O)N[C@@H](CCCN=C(N)N)C(N)=O`: the Activity result with B16-F10 [2] is “Low attachment activity”.
Regarding `CC[C@H](C)[C@H](NC(=O)[C@@H](N)Cc1ccc(F)cc1)C(=O)NCC(=O)N[C@@H](CO)C(=O)N[C@@H](CCCN=C(N)N)C(N)=O` (H-[Phe(4-F)]IGSR-NH2), the Activity result in the assay on B16-F10 [7] is “Moderate attachment activity”.
With H-CYIGSRYIGSRYIGSR-NH2, the Activity result with B16-F10 [3] is “high attachment activity with about 70% of cells attached”.
